One data set concerns H1975 (L858R T790M). Briefly: Cell proliferation assay. The format is cell-based. The conditions noted are these: Homo sapiens, NCI-H1975, 72 h.
Data set [1] deals with EGFR wild-type cell lines (H460, Calu-6 and LOVO) and EGFR-deficient Ba/F3 cells. Briefly: Cell proliferation assay, summary over the panel. The following applies: read-out: mean IC50 values. The format is cell-based.
A further data set deals with H1975 cells. As to the kind of experiment: Cell cycle analysis. The format is cell-based, human. The following applies: 1 nmol/L, 24 h. The method in brief: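 H1975 cells plated at 2 × 10⁵ per well and allowed to adhere, then exposed to 1 nmol/L test compound for 24 h. Cells fixed in 75% ethanol at −20 °C overnight, washed in PBS, and stained with DNA staining solution for 30 min at room temperature in the dark. DNA content analysed immediately by flow cytometry; n = 3.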

Data set [2] relates to H1975 (L858R T790M) xenografts. Briefly: H1975 subcutaneous xenograft study. It is filed as in vivo, BALB/c nude mouse. The conditions noted are these: BEBT-109 30 and 60 mg/kg.
The subject of data set [3] is HCC827 (Del19) xenografts. As to the kind of experiment: HCC827 subcutaneous xenograft study. The format is in vivo, BALB/c nude mouse. The following applies: BEBT-109 60 mg/kg, osimertinib 25 mg/kg (MTD doses). The method in brief: (§1)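 Female BALB/c nude mice, 7–8 weeks old, inoculated subcutaneously in the right armpit with 2–5 × 10⁶ cells/ml in 0.1 ml PBS (PC-9 in 50% matrigel). Randomised at n = 8 per group; oral test compound started at 200–300 mm³. Tumors measured by caliper, with V = length × width²/2; survival followed after treatment.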

A further data set concerns PC-9 (Del19) xenografts. Briefly: PC-9 subcutaneous xenograft study. The conditions noted are these: BEBT-109 60 mg/kg, osimertinib 25 mg/kg (MTD doses). It is filed as in vivo, BALB/c nude mouse. The method in brief: as §1
Data set [4] concerns EGFR A767_V769dupASV-driven Ba/F3 tumor model. As to the kind of experiment: Ba/F3 EGFR A767_V769dupASV xenograft study. The format is in vivo, BALB/c nude mouse. The following applies: BEBT-109 40 mg/kg bid, osimertinib 20 mg/kg qd (MTD doses), 14 days, n = 8.
Data set [5] is described as follows: Tolerability in xenograft studies. It is filed as in vivo, BALB/c nude mouse. The conditions noted are these: HCC827, PC-9 and exon 20 insertion xenograft models.
The test system of a further data set is PC-9 (Del19). The following applies: read-out: potency against Del19 (measure not given); ref [20]; cited from earlier work.
In the next data set the test system is H1975 (T790M). The conditions noted are these: read-out: potency against T790M (measure not given); ref [20]; cited from earlier work.
For a further data set, the system named is LOVO (wild-type EGFR). The following applies: read-out: potency in wild-type EGFR cell line (measure not given); ref [20]; cited from earlier work.

As for `C=CC(=O)Nc1cc(Nc2nccc(-c3cn(C)c4ccccc34)n2)c(OC)cc1N(C)CCN(C)C` [Osimertinib], the IC50 with H1975 (L858R T790M) is 3.9 nM; in [1], more than 1000 nM. Besides, in the data set on H1975 cells, the “effect on cell-cycle progression” value is recorded as “did not change the cell cycle profile”. The “host mice survival post treatment” value in data set [2] (osimertinib 25 mg/kg) is given as more than 30 days. For the same compound, the tumor regression result is “complete H1975 tumor regression” in data set [2] (osimertinib 25 mg/kg (MTD), daily, four weeks); “complete tumor regression” in data set [3]; “complete tumor regression” in the data set with PC-9 (Del19) xenografts. In [4], the tumor growth result is “sustained tumor regression was not observed”. Also, the body weight result in [5] is listed as “Neither drug caused significant body weight loss”.

Consider `C=CC(=O)Nc1cc(Nc2nccc(-c3c[nH]c4ccccc34)n2)c(OC)cc1N(C)CCN(C)C` [AZ5104], for which the results for the IC50 in the data set with PC-9 (Del19), in the data set on H1975 (T790M) and with LOVO (wild-type EGFR) were 2 nM, 2 nM and 33 nM, respectively.

These data come from publication PMC7745057 (Translational Oncology, 2020).
